Source: PubChem BioAssay
SENP6 block = blocks the human protease SENP6; Q9GZR1; Recombinant SENP6 catalytic domain, aminoluciferin luminescence; inhibition, % at 10 µM; 330,000 tested, 1.8% active; AID 2599;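 active means inhibition above about 50% at the single tested dose, limit read from the data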;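 further: plate controls were DMSO wells with enzyme for no effect and DMSO wells lacking enzyme for full effect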
SENP8 block-1 = inhibitors of human SENP8 protease; 330,000 tested, 1.2% active; purified SENP8, Z-RLRGG-aminoluciferin cleavage, luminescence; inhibition, % at 10 µM; AID 2540; in the data active means inhibition above about 50%
SENP7 inh = blocks the human protease SENP7; recombinant SENP7, Z-RLRGG-aminoluciferin luminescence, 40 min; Q9BQF6; inhibition, % at 5 µM; 330,000 tested, 1.5% active;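 active means inhibition above about 50% at the single test dose, limit read from the data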;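 further: plate controls were DMSO with enzyme for no effect and no enzyme buffer wells for full effect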
Apaf1 inhib = blocks human Apaf-1 apoptosome activity; AID 489030; O14727; reconstituted apoptosome caspase-3 activity, DEVD-Rh110 fluorescence; inhibition, % at 20 µM; 330,000 tested, 0.71% active; active means inhibition of at least 40% at 20 µM;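 further: plate controls were DMSO wells for no effect and DEVD-CHO caspase inhibitor wells for full effect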
Target sequence (O14727 whole entry, looked up): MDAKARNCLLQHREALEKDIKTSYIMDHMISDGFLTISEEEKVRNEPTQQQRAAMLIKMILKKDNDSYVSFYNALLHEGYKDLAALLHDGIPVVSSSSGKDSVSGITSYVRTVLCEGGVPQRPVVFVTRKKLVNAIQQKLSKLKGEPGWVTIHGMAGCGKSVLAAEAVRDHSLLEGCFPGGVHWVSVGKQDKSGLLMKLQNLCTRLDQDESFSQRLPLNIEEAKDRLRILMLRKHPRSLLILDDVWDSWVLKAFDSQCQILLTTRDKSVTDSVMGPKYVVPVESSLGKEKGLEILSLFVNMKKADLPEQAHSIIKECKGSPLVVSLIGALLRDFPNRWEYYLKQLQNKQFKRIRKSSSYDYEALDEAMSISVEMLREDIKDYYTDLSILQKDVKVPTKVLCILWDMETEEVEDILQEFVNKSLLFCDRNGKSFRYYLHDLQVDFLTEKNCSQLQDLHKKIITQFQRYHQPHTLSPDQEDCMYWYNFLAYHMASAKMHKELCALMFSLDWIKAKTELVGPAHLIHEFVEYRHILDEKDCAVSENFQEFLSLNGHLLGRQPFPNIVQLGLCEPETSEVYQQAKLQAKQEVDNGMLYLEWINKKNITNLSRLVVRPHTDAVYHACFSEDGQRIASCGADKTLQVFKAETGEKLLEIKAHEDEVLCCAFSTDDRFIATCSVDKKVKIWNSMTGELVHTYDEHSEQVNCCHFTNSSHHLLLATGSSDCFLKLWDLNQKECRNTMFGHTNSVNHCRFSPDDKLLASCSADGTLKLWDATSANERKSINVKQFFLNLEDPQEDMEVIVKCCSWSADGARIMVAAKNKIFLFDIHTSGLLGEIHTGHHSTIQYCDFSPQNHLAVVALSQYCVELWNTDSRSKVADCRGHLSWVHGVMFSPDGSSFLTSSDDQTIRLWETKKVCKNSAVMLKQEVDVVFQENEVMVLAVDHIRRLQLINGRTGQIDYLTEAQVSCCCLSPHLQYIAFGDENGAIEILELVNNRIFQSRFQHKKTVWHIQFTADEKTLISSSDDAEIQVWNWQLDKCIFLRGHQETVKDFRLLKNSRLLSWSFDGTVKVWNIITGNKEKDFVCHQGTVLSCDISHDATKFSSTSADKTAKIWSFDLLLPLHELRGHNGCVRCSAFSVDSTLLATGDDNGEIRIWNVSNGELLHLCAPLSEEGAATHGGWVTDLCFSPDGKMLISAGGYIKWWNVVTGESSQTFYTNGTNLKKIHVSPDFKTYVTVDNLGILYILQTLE
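Assay system: Apoptosome proteins | Medium: pH 7.5 Hepes buffer with CHAPS, BSA, DTT | Also added: Cytochrome c and DEVD-Rh110 substrate | Times: 30 min plus 50 min, RT | Detection: Rhodamine 110 fluorescence at Ex 480/Em 540 nm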
SENP1 inh = blocks the human SENP1 SUMO protease catalytic domain; Q9P0U3; recombinant SENP1 catalytic domain, CyPet-SUMO1-YPet FRET cleavage; inhibition, % at 10 µM; 360,000 tested, 0.21% active; AID 624204;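 active means inhibition at least 30% at 10 µM, raw YFP signal under a set limit, fluorescence ratio 0.5 to 1.5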;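 further: 0% = enzyme with DMSO and 100% = no enzyme wells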
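Controls: no-enzyme wells low, DMSO-plus-enzyme wells high control. Test system: human recombinant His6-tagged SENP1 catalytic domain enzyme. Reagent: SFCypet-SUMO1-SFYpet FRET protein substrate, 25 nM final. Doses: one dose per compound, 10 µM, 0.5% DMSO. Detection: FRET, CFP and YFP emission. Timing: 50 min reaction at room temperature.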
SENP8 block-2 = inhibitors of human SENP8 protease | Q96LD8 | 360,000 tested, 0.64% active | inhibition, % at 20 µM | recombinant SENP8, Nedd8 substrate fluorescence; in the data active means inhibition mostly above about 40%, no sharp cut-off; inactive means mostly below about 27%
SENP8 conf = human SENP8 inhibition, confirmed | shares compounds with SENP7 inh | Recombinant SENP8, Z-RLRGG-aminoluciferin luminescence, 60 min | inhibition, % at 12.5 µM | 6,200 tested, 40% active | AID 488912;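 active means mean inhibition across replicates above about 50%, limit read from the data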
SENP6 confirm = confirmation of human SENP6 protease inhibitors. shares compounds with SENP7 inh. recombinant SENP6, Z-RLRGG-aminoluciferin luminescence. inhibition, % at 12.5 µM. 6,200 tested, 58% active. AID 488915
SENP7 conf = human SENP7 inhibition, confirmed; shares compounds with SENP7 inh; recombinant SENP7, Z-RLRGG-aminoluciferin luminescence, 40 min; inhibition, % at 12.5 µM; 6,200 tested, 69% active; AID 488917
Casp3 SENP sel = inhibits human caspase-3 in SENP selectivity test. shares compounds with SENP7 inh. purified caspase-3, Z-DEVD-aminoluciferin luminescence, 60 min. inhibition, % at 12.5 µM. 6,200 tested, 60% active. AID 488918;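 active means mean inhibition above about 50%, limit read from the data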;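 further: plate controls were enzyme with DMSO for no effect and wells without caspase-3 for full effect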
Luc interf = luminescence interference (SENP counter-screen). shares compounds with SENP7 inh. Pre-incubated SENP8/Z-RLRGG-aminoluciferin, luciferase luminescence interference. inhibition, % at 12.5 µM. 6,200 tested, 39% active;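 active means mean inhibition above about 50% when retested at one dose, limit read from the data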;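 further: plate controls were DMSO wells with completed reaction for no effect and substrate without enzyme for full effect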
An asterisk follows results filed as active; · = no result shown. Shown are actives, neighbours in structure and some others; about 2.9% of the full set was active somewhere.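 How the source made its calls, unless noted: active means mean inhibition above about 50% in the one-dose retest (limit read from the data); inactive means the rest.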

SMILES | SENP6 block | SENP8 block-1 | SENP7 inh | Apaf1 inhib | SENP1 inh | SENP8 block-2 | SENP8 conf | SENP6 confirm | SENP7 conf | Casp3 SENP sel | Luc interf
CCCC(=O)Nc1ccc(C2C(=O)c3ccccc3C2=O)cc1 | 75* | 56* | -4 | -1 | -1 | 4 | 38 | 80* | 94* | 93* | 80*
C/C(=N/NC(=O)c1cc2ccccc2cc1O)C1C(=O)c2ccccc2C1=O | 94* | 96* | 63* | 13 | 24 | 27 | 95* | 99* | 97* | 81* | 46
O=C(Nc1ccccc1F)c1ccc(CSc2ncccn2)cc1 | 87* | 83* | 88* | 0 | 2 | 6 | 86* | 86* | 96* | 90* | 88*
NC(=O)c1ccccc1N/C=C/C(=O)c1ccc(Cl)cc1Cl | · | · | · | · | -66 | -476 | · | · | · | · | ·
O=C(Nc1cccc(O)c1)c1cc(-c2cccs2)on1 | 94* | 85* | 75* | 8 | 2 | 17 | 94* | 94* | 100* | 92* | 95*
CCCOc1ccc(C(=O)NC(=S)Nc2nc3ccccc3s2)cc1 | 3 | -6 | 92* | 0 | -1 | 26 | 5 | 10 | 16 | 5 | 12
CN(CCOc1ccccc1)C(=O)c1ccc2c(c1)OCO2 | 9 | 15 | 2 | -11 | 0 | 6 | · | · | · | · | ·
N#Cc1c(NC(=O)c2ccccc2Cl)n(Cc2ccccc2)c2nc3ccccc3nc12 | · | · | · | · | -30 | -298 | · | · | · | · | ·
Nc1[nH]nc2c1NN(c1ccc(Cl)cc1Cl)N2 | 65* | 37 | 39 | 21 | 1 | 15 | -3 | -5 | -6 | -3 | 0
CCOC(=O)c1sc(/N=C/c2ccc(O)cc2O)cc1C | 96* | 94* | 9 | 6 | -1 | -33 | 78* | 98* | 101* | 83* | 44
CCOC(=O)Cc1csc(N/N=C/c2ccccc2)n1 | 45 | 23 | 42 | -1 | -29 | -45 | · | · | · | · | ·
CCOC1=C2[C@@H](CN(S(=O)(=O)c3ccc(C)cc3)[C@H]2c2ccccc2)[C@H]2C(=O)N(c3ccccc3)C(=O)[C@H]2C1 | · | · | · | · | 3 | 12 | · | · | · | · | ·
CC1=NN(C(N)=S)C(=O)C1N=Nc1ccc(C)c(Br)c1 (stereo unspecified) | 95* | 93* | 78* | -2 | 0 | 18 | 62* | 53* | 43 | 68* | 36
N#CCCN(Cc1ccccc1)C(C(=O)NC1CCCCC1)c1ccnc2ccccc12 (stereo unspecified) | · | · | · | · | 0 | 20 | · | · | · | · | ·
O=C(Nc1ccc(O)cc1)C1CCCO1 (stereo unspecified) | -4 | -3 | 60* | -3 | 0 | 5 | 6 | 10 | 9 | 4 | 3
Cc1ccccc1NC(=O)c1cccc(C(F)(F)F)c1 | -26 | -15 | -4 | 0 | 4 | -3 | · | · | · | · | ·
CCOC(=O)C1CCN(Cc2ccc(O)c(OC)c2)CC1 | 96* | 2 | 12 | -6 | 2 | 10 | 6 | 0 | -2 | -2 | -1
CCCCOc1ccc(C(=O)Nc2ccc3c(c2)OCO3)cc1 | 8 | -15 | 26 | 10 | 8 | 20 | · | · | · | · | ·
CCCCCNc1ncnc2c(C)[nH]nc12 | · | · | · | · | -2 | -8 | · | · | · | · | ·
